Screening results: PubChem BioAssay, several laboratories
Hits are enriched below; roughly 2.5% of the tested compounds scored in any of these assays.
NR1D1 modulator: modulators of Rev-erb alpha DNA binding, primary screen, biochemical, FITC-DNA, fluorescence polarization, uHTS. Nuclear receptor subfamily 1 group D member 1 (Homo sapiens), P20393. Rev-erbα–FITC-DNA binding, 90 min. activity, % at 10 µM. actives 0.79% (n = 370,000). AID 1259318, 2017;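 active means activity above about 14%, limit read from the data; passing the limit was not always enough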;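 further: 0% = DMSO wells with 35 nM protein and 100% = DMSO wells with 750 nM protein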
Target sequence (P20393 whole entry, looked up): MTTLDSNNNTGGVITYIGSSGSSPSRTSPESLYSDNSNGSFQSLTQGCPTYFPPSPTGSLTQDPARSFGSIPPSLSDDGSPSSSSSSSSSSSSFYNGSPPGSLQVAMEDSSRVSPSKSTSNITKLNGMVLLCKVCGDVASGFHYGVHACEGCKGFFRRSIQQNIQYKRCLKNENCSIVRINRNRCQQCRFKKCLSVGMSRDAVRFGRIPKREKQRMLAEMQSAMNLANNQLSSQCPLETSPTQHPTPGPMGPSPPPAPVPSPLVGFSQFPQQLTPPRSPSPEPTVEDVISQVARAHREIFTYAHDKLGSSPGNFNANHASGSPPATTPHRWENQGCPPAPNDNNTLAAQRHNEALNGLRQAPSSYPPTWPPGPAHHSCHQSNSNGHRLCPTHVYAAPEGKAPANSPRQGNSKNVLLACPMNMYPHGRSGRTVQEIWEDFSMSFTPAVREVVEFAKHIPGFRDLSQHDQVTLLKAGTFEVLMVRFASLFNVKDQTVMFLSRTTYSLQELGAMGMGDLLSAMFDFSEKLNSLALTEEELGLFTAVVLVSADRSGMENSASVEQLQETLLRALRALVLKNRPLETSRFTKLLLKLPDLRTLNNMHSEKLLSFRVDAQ
PG9 binder: binders of HIV-1 gp120 antibody PG9, primary screen, biochemical, TR-FRET. HIV-1 gp120 / PG9 antibody interaction. TR-FRET gp120-PG9 antibody binding. inhibition, % at 6.7 µM. actives 0.43% (n = 360,000). AID 624416, 2012; in the data active means inhibition above about 8.5%
NTR1 agonist: agonists of human NTR1, primary screen, imaging, U2OS cells, beta-arrestin-GFP, high content; Neurotensin receptor type 1 (Homo sapiens), P30989; NTR1-U2OS beta-arrestin-GFP spot imaging, agonist mode; activation, % at 20 µM; actives 0.17% (n = 330,000); AID 493036, 2011;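 active means activation at or above 40% of the spot to cytoplasm intensity ratio, with at least 20 cells analyzed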;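 further: 0% = DMSO without peptide and 100% = 100 nM NTR1 peptide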
MC4R ag barr: MC4R agonists recruiting beta-arrestin, primary screen, cell-based, luminescence, agonist arm of biased-ligand search. U2OS MC4R beta-arrestin complementation; percent of melanotan II response, DMSO zero. activation, % at 8.9 µM. actives 0.98% (n = 360,000). AID 540308, 2011;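 active means activation above a per-plate cutoff, the mean activation of sample wells on that plate plus 3 SD, cut at about 8% in these data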
MC4R antagonist: MC4R antagonists of cAMP signaling, primary screen, cell-based, TR-FRET, antagonist arm of biased-ligand search; MC4R-expressing cells, MTII-stimulated cAMP, LANCE TR-FRET; AID 540295, 2011; Melanocortin receptor 4 (Homo sapiens), P32245; inhibition, % at 6.5 µM; actives 0.48% (n = 360,000);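 active means inhibition above its plate's cutoff, the mean of tested wells on that plate plus 3 SD, cut at about 29% in these data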;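 further: 0% = Melanotan II alone and 100% = Melanotan II plus saturating MCL0020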
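Material – human MC4R-expressing U2OS cells · Repeats – no replicates · Detection – TR-FRET with Eu-cAMP and labeled anti-cAMP, 671 nm · Times – compound 30 min, challenge 1 h, detection 1 h · Compound – single nominal compound dose of 6.5 µM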
Rev-erbA confirm: modulators of Rev-erb alpha DNA binding, confirmation, biochemical, FITC-DNA, fluorescence polarization, single point; 90 min; shares compounds with NR1D1 modulator; activation, % at 25 µM; actives 61% (n = 3,000); AID 1259319, 2017;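 active means activation at or above a set limit, or at least 3 SD above the negative control mean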;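 further: 0% = 35 nM protein with DMSO and 100% = 750 nM protein high control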
RORg DNA counter: modulation of RORgamma DNA binding, dose response, counter-screen for Rev-erb alpha modulator project, biochemical, fluorescence polarization, FITC-DNA | actives 8% (n = 910) | purified RORgamma protein-FITC-DNA binding | shares compounds with NR1D1 modulator | AID 1259320, 2017 | IC50, µM;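 active means Compounds whose fitted half-maximal concentration for disrupting protein-DNA binding is below 10 micromolar; the record names Rev-erb in its text, so the target is in doubt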
The depositor's hits bear a star; i = inactive; . = no result given.

SMILES	NR1D1 modulator	PG9 binder	NTR1 agonist	MC4R ag barr	MC4R antagonist	Rev-erbA confirm	others
COc1ccc2ccccc2c1C=NNC(=O)c1cc(-c2ccc(C)c(C)c2)n[nH]1	-16.0	.	.	.	.	.
C=CCN1C(=O)c2cccc3c(N4CCCCC4)ccc(c23)C1=O	18.6*	1.2	-1.6	0.5	24.4	24.2*
Cc1ccc(-c2cc(-c3ccccc3)nc(Cl)n2)cc1	1.0	0.7	3.7	4.3	-5.0	.
COC(=O)[C@]1(Cc2ccccc2)N[C@H](c2ccc(-c3ccccc3)cc2)[C@@H]2C(=O)N(C)C(=O)[C@@H]21	-1.4	-0.4	1.9	-0.5	-5.2	.
CC1(c2nnnn2Cc2ccccc2)CSCC(=O)N1Cc1cccs1 (stereo not drawn)	-4.8	.	.	.	.	.
Cc1c(C(=O)N2CCN(Cc3ccc4c(c3)OCO4)CC2)sc2ncnc(N3CCN(c4ccccc4F)CC3)c12	22.0*	-0.9	5.6	-3.8	-4.8	17.8*
CCC(=O)Nc1ccc(Cl)cc1C(=O)c1ccc[nH]1	2.7	.	.	.	.	.
CCn1cc(C(=O)NCCc2ccc(Cl)cc2)c(=O)c2cc(S(=O)(=O)N(C)C)ccc21	43.9*	0.4	5.8	0.6	6.0	26.8*
COc1ccc(-c2nsc3c(N4CCN(S(=O)(=O)c5ccccc5F)CC4)ncnc23)cc1	31.5*	1.8	-0.4	0.8	4.6	12.8
CCOC(=O)c1ccc(NC(=O)Cn2ncc(Cl)c(Cl)c2=O)cc1	-11.9	-2.2	1.2	-2.6	18.2	.
CC(C)NC(=O)N[C@H]1C[C@@H]2O[C@@H](CO)CC[C@@H]2O[C@@H]1CCc1ccc(-c2ccccc2F)cc1	-3.9	.	.	.	.	.
N#CC1=C(SCC(N)=O)NC2=C(C(=O)c3ccccc32)C1c1ccc(Cl)cc1 (stereo not drawn)	33.0*	-1.4	19.1	0.8	3.8	54.4*	RORg DNA counter=>40
O=S1(=O)c2ccc(Br)cc2OC[C@H](Cc2ccccc2)N1Cc1cn(Cc2ccc(C(F)(F)F)cc2)nn1	-4.1	.	.	.	.	.
C#CCOCCOCCOCCNc1nc(N2CCN(C(=O)CCCCCCCCCCNC(=O)[C@H](CCCCN)n3cc(CCCC(=O)O)nn3)CC2)nc(N2CCN(C(=O)CCCCCCCCCCNC(=O)[C@H](CCCN=C(N)N)n3cc(C[C@@H](C)CC)nn3)CC2)n1	.	.	1.4	-1.3	3.5	.
Cc1ccc2c(c1)N(CCCC(=O)N(C)Cc1ccc(F)cc1)C(=O)CO2	-5.5	.	.	.	.	.
COC(=O)[C@]12C[C@H](CC(=O)NCCCN3CCCC3=O)C(=O)N(Cc3ccco3)C1=C[C@H](C(C)C)O[C@@H]2C1CC1	-0.4	.	.	.	.	.
COc1ccc(-c2nc(-c3cccs3)c(-c3cccs3)[nH]2)cc1OC	44.1*	6.7	-3.3	0.7	2.5	64.4*	RORg DNA counter=>40
COc1ccc(-c2ccc(SCC(=O)NC3CCCC3)nn2)cc1	-6.5	-0.2	.	-1.4	2.3	.
COc1ccc(-c2nc(N)ncc2Oc2ccccc2Br)c(O)c1	103.6*	-0.6	5.3	3.5	9.1	80.5*	RORg DNA counter=>40
Cc1ccc(-n2nc3cc(C)c(NC(=S)NC(=O)/C=C/c4ccco4)cc3n2)cc1	-9.9	0.3	2.8	2.3	11.1	.
CC(=O)c1ccc(N2CCN(c3ccc4cc(S(=O)(=O)N5CCC(C)CC5)ccc4n3)CC2)cc1	35.1*	-1.4	2.0	0.3	15.7	44.7*	RORg DNA counter=>40
COc1ccccc1C(=O)Nc1nc2ccccc2s1	33.5*	-0.2	1.0	-0.9	4.6	40.5*	RORg DNA counter=>40
CCC(=O)Nc1ccc2c(c1)C(=O)N(C)[C@@H]1CC[C@@H](CC(=O)NCc3ccc(OC)cc3)O[C@H]1CO2	-2.5	.	.	.	.	.
CCN(CC)c1ccc(/C=N/NC(=O)Nc2ccccc2)cc1	6.0	-5.0	18.9	0.1	7.2	.
CC(=O)c1sc(NC(=O)c2ccc(Cl)cc2)nc1C	25.8*	2.0	2.5	-0.4	-1.4	17.1
SMILES	NR1D1 modulator	PG9 binder	NTR1 agonist	MC4R ag barr	MC4R antagonist	Rev-erbA confirm	others
CCOC(=O)Nc1ccc2c(c1)[C@]1(CC(=O)N(CC(C)C)C1c1ccccc1)C(=O)N2C (stereo partly drawn)	-4.7	.	.	.	.	.
O=C(Nc1ccc2c(c1)COC2=O)c1ccc(Cl)c(Cl)c1	47.9*	6.7	0.0	0.5	8.3	27.2*
O=C(NCC1CCN(C(=O)C(=O)c2cccs2)CC1)c1cccnc1	-3.2	1.4	.	.	.	.
COc1ccc(N=C2SC(C(=O)Nc3ccc4c(c3)OCO4)CC(=O)N2C)cc1 (stereo not drawn)	-5.5	-0.8	-1.7	0.6	6.9	.
CC(C)Cn1c(N)c(C(=O)COC(=O)c2cc(C(F)(F)F)nc3c(C(F)(F)F)cccc23)c(=O)n(C)c1=O	46.2*	-0.5	-1.3	.	.	20.7*
Cc1cc(C)c(NC(=O)COc2ccccc2C(=O)Nc2ccc3c(c2)oc2ccccc23)c(C)c1	32.4*	0.0	5.6	-1.5	4.5	37.0*	RORg DNA counter=>40
Cc1nc(N2CCN(c3ccccn3)CC2)c2c(C)c(C(=O)Nc3ccc(F)cc3Cl)sc2n1	34.0*	0.2	0.6	0.5	8.8	19.9*
CN(C)c1cccc(-c2ccnc(N3CCC(C(N)=O)CC3)n2)c1	-3.3	.	.	.	.	.
O=C(c1ccccc1F)N1C(=O)c2cccc3cccc1c23	24.8*	0.9	1.1	0.6	12.4	10.1
COC(=O)c1ccccc1NC(=O)C1=CC(c2cccs2)=NS(=O)(=O)N1C	52.0*	1.0	5.3	-1.0	3.4	31.7*	RORg DNA counter=3.02*
O=S1(=O)c2ccc(Br)cc2OC[C@H](Cc2ccccc2)N1Cc1cn(Cc2ccc(Cl)cc2)nn1	-2.0	.	.	.	.	.
O=C1c2cccc3c(O)ccc(c23)C(=O)N1Cc1ccco1	36.3*	-2.9	-5.2	-1.1	0.3	37.5*	RORg DNA counter=>40
Cc1ccc2c(c1C)NC(=O)CC(c1ccccc1O)=N2	204.2*	6.5	-0.8	2.6	9.9	140.2*	RORg DNA counter=>40
CCOC(=O)c1c(NC(=O)C2CCCO2)sc(C(=O)OC(C)(C)C)c1C (stereo not drawn)	45.8*	1.3	4.1	-1.2	4.6	30.6*
COC(=O)c1sc(NC(=S)NC(=O)c2cccc(C)c2)nc1C	9.1	0.3	3.6	-1.8	7.2	.
Nn1c(SCC(=O)Nc2ccc(C(=O)O)cc2)nnc1-c1ccco1	-1.5	.	.	.	.	.
O=C(OCCN1CCN(C2CN(Cc3cn(Cc4ccccc4C(F)(F)F)nn3)S(=O)(=O)C2)CC1)c1cc2ccccc2o1 (stereo not drawn)	9.6	.	.	.	.	.
C=CCN1C(C(=O)OC)CN(Cc2cn(Cc3ccc(F)cc3)nn2)CCS1(=O)=O (stereo not drawn)	0.7	.	.	.	.	.
